Ki and inhibition data for 16 molecules are collected here from ChEMBL document CHEMBL1139996, “Synthesis, bioactivity, theoretical and molecular docking study of 1-cyano-N-substituted-cyclopropanecarboxamide as ketol-acid reductoisomerase inhibitor” (Bioorg Med Chem Lett, 2007).

One may read the Ki as a dissociation constant, usually derived from enzyme kinetics or from competition with a known ligand. In general, inhibition refers to the change of the read-out against control, counted positive when it falls. A higher inhibition goes with a response far below the control.

Each structure is given as a SMILES string. Some results are limits rather than exact numbers.

Target in the first experiment: not listed separately
Briefly: Inhibition of rice KARI. Further details: species or system Oryza sativa. The procedure, abridged: (§1)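 Activity followed as the decrease in A340 at 30 °C. Reaction mix: 0.2 mM NADPH, 1 mM MgCl2, substrate (2-acetolactate or hydroxypyruvate) and inhibitor as required, in 0.1 M Tris–HCl, pH 8.0. Reaction started by adding enzyme. In inhibitor preincubation runs, substrate was added last instead.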
`Cc1ccc(NC(=O)C2(C#N)CC2)cc1` showed a Ki greater than 300 µM.

Regarding `N#CC1(C(=O)O)CC1`, the Ki was 95.3 µM.

A further experiment deals with Oryza sativa. Kind of experiment: Inhibition of rice KARI at 200 ppm. The procedure, abridged:
as §1
`N#CC1(C(=O)Nc2cccc(Cl)c2)CC1` registered an inhibition of 0%.

With `Cc1ccc(NC(=O)C2(C#N)CC2)cc1`, the inhibition turned out to be 61.2%.

For the molecule `N#CC1(C(=O)Nc2cc(Cl)c(Cl)cc2Cl)CC1`, the inhibition was 0%.

In turn, `N#CC1(C(=O)Nc2cccc(Br)c2)CC1` registered an inhibition of 17.2%.

With `N#CC1(C(=O)NCCO)CC1`, the inhibition is 98.9%.

The molecule `N#CC1(C(=O)O)CC1` yielded an inhibition of 100%.

Molecule `N#CC1(C(=O)Nc2ccc(Br)cc2)CC1` registered an inhibition of 32.2%.

`CCOC(=O)C1(C#N)CC1` yielded an inhibition of 0%.

In turn, `N#CC1(C(=O)Nc2ccc(Cl)cc2)CC1` yielded an inhibition of 93.9%.

`N#CC1(C(=O)Nc2ccc(C(F)(F)F)cc2)CC1`: the inhibition is 0%.

With `N#CC1(C(=O)Nc2ccccc2C(F)(F)F)CC1`, the inhibition was 0%.

As for `N#CC1(C(=O)Nc2ccc(Cl)cc2Cl)CC1`, the inhibition stood at 97%.

In turn, `N#CC1(C(=O)Nc2ccccc2)CC1` showed an inhibition of 77.2%.

In the case of `Cc1ccccc1NC(=O)C1(C#N)CC1`, the inhibition stood at 100%.

As to `N#CC1(C(=O)Nc2cccc(C(F)(F)F)c2)CC1`, the inhibition was found to be 0%.

The molecule `COc1ccc(NC(=O)C2(C#N)CC2)cc1` displayed an inhibition of 3.95%.
